The subject of experiment [1] is Staphylococcus aureus. Briefly: Minimum inhibitory concentration was evaluated in vitro against Staphylococcus aureus UC 76. The class given is functional. In short, it runs like this: (§1)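 Standard microtitration broth assay against a panel of 10 Gram-positive and Gram-negative organisms. MIC read in µg/mL and averaged over multiple experiments.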
The subject of experiment [2] is Staphylococcus aureus. Briefly: Minimum inhibitory concentration was evaluated in vitro against Staphylococcus aureus H 228. The class given is functional. The settings on record: Staphylococcus aureus; read-out: MIC. In short, it runs like this:
as §1

The nature of experiment [3]: Clonogenic cytotoxicity against hamster V-79 cells. The experiment is classed as functional, Cricetulus griseus, V79. In short, it runs like this:
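Chinese hamster V-79 cells grown overnight, then drug-treated for 3 h at 37 °C. Medium is replaced with fresh medium and cells are incubated 5 days to allow colony formation. IC50 (µg/mL) is the concentration inhibiting colony formation by 50% relative to control.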

The species entered for the next experiment is Mus musculus. Kind of experiment: Compounds were evaluated for phototoxicity no-effect dose in mouse. The experiment is classed as functional. In short, it runs like this: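 Depilated female CD-1 mice, five per dose plus controls. Animals are dosed orally and then exposed daily to UV-A (320–400 nm) for 3 h, for up to 4 days or until a definite positive response. Redness or erythema relative to controls, read 24 h after irradiation, counts as positive. Reported as the highest dose with no effect (mg/kg).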

The test system of a further experiment is Enterococcus faecalis. Briefly: Minimum inhibitory concentration was evaluated in vitro against Enterococcus faecalis MGH-2. The experiment is classed as functional. In short, it runs like this: as §1
Experiment [4] concerns Escherichia coli. Briefly: Antibacterial activity against Escherichia coli Vogel after subcutaneous administration in mouse. The experiment is classed as functional. The settings on record: Escherichia coli, sc; read-out: PD50.
The subject of experiment [5] is Escherichia coli. Briefly: Antibacterial activity in vitro against Escherichia coli Vogel. The experiment is classed as functional. The note with it: Escherichia coli; read-out: MIC. The method in brief:
as §1

A further experiment deals with Pseudomonas aeruginosa. Briefly: Minimum inhibitory concentration was evaluated in vitro against Pseudomonas aeruginosa UI-18. The class given is functional. The note with it: Pseudomonas aeruginosa; read-out: MIC. The method in brief:
as §1

In experiment [6] the test system is Streptococcus pyogenes. Kind of experiment: Minimum inhibitory concentration was evaluated in vitro against Streptococcus pyogenes C 203. The class given is functional. In short, it runs like this: as §1
The subject of another experiment is Providencia rettgeri. Briefly: Minimum inhibitory concentration was evaluated in vitro against Providencia rettgeri M1771. The class given is functional. The note with it: Providencia rettgeri; read-out: MIC. The method in brief:
as §1

The subject of a further experiment is Klebsiella pneumoniae. Kind of experiment: Minimum inhibitory concentration was evaluated in vitro against Klebsiella pneumoniae MGH2. The class given is functional. The settings on record: Klebsiella pneumoniae; read-out: MIC. The method in brief: as §1
The next experiment relates to Streptococcus pneumoniae. Kind of experiment: Minimum inhibitory concentration was evaluated in vitro against Streptococcus pneumoniae SV-1. The class given is functional. In short, it runs like this: as §1
The test system of the next experiment is Enterobacter cloacae. Briefly: Minimum inhibitory concentration in vitro against Enterobacter cloacae MA 2646. The class given is functional. The note with it: Enterobacter cloacae; read-out: MIC.
Experiment [7] concerns Escherichia coli. Briefly: Antibacterial activity against Escherichia coli Vogel after oral administration in mouse. The class given is functional. The note with it: Escherichia coli, po; read-out: PD50.
Experiment [8] relates to Streptococcus pyogenes. Kind of experiment: Compounds were evaluated in vivo for antibacterial activity for mouse protection against Streptococcus pyogenes C 203 after oral administration. The settings on record: for ED50: Streptococcus pyogenes, C 203, po, read-out: PD50. The class given is functional.
Experiment [9] relates to Streptococcus pyogenes. Briefly: Antibacterial activity measured as mouse protection against Streptococcus pyogenes C 203 after subcutaneous administration. The class given is functional. The settings on record: for ED50: Streptococcus pyogenes, C 203, sc, read-out: PD50.
Setting [10] is: Staphylococcus aureus, read-out: MIC.
Where [11] appears, read: Enterococcus faecalis, read-out: MIC.
The mark [12] stands for this setting: Streptococcus pyogenes, read-out: MIC.
Where [13] appears, read: Streptococcus pneumoniae, read-out: MIC.

Values after ≈ are worked out from the molar mass of the structure shown. Some results are limits rather than exact numbers.

Broadly, the MIC is the lowest concentration found to suppress growth. As to `COc1c(N2CC[C@H]([C@@H](C)N)C2)c(F)cc2c(=O)c(C(=O)O)cn(C3CC3)c12` (racemic), the MIC came out at 0.003 µg/mL (≈ 0.0077 µM) in the experiment with Staphylococcus aureus [1] (setting [10]); 0.006 µg/mL (≈ 0.0154 µM) in the experiment with Staphylococcus aureus [2]; 0.006 µg/mL (≈ 0.0154 µM) in the experiment on Enterococcus faecalis (setting [11]); 0.025 µg/mL (≈ 0.0642 µM) in the experiment on Escherichia coli [5]; 0.4 µg/mL (≈ 1.03 µM) in the experiment with Pseudomonas aeruginosa; 0.003 µg/mL (≈ 0.0077 µM) in the experiment on Streptococcus pyogenes [6] (setting [12]). Also, the MIC in the experiment on Providencia rettgeri was 0.05 µg/mL (≈ 0.128 µM); in the experiment on Klebsiella pneumoniae, 0.05 µg/mL (≈ 0.128 µM); in the experiment on Streptococcus pneumoniae (setting [13]), 0.003 µg/mL (≈ 0.0077 µM); with Enterobacter cloacae, 0.05 µg/mL (≈ 0.128 µM). In addition, in experiment [3], the Cytotoxicity is below 7.8 µg/mL. Also, the Dose in the experiment filed under Mus musculus is above 100 mg/kg. The ED50 in the experiment with Escherichia coli [4] stood at 1 mg/kg; in the experiment with Escherichia coli [7], 4 mg/kg; with Streptococcus pyogenes [8] it was 1 mg/kg; with Streptococcus pyogenes [9], 0.3 mg/kg.
For the compound `Nc1c(F)c(N2CCC(N)C2)c(F)c2c1c(=O)c(C(=O)O)cn2C1CC1` (stereo not given), the MIC in the experiment with Staphylococcus aureus [1] (setting [10]) came out at 0.006 µg/mL (≈ 0.0165 µM); in the experiment on Staphylococcus aureus [2], 0.013 µg/mL (≈ 0.0357 µM); with Enterococcus faecalis (setting [11]), 0.025 µg/mL (≈ 0.0686 µM); in the experiment with Escherichia coli [5] it was 0.006 µg/mL (≈ 0.0165 µM); in the experiment on Pseudomonas aeruginosa, 0.05 µg/mL (≈ 0.137 µM); in the experiment on Streptococcus pyogenes [6] (setting [12]), 0.025 µg/mL (≈ 0.0686 µM). The MIC in the experiment with Providencia rettgeri is 0.025 µg/mL (≈ 0.0686 µM); in the experiment on Klebsiella pneumoniae, 0.006 µg/mL (≈ 0.0165 µM); in the experiment with Streptococcus pneumoniae (setting [13]), 0.006 µg/mL (≈ 0.0165 µM); in the experiment on Enterobacter cloacae, 0.013 µg/mL (≈ 0.0357 µM). The same compound returned a Cytotoxicity in experiment [3] of 15 µg/mL. Besides, in the experiment listed under Mus musculus, the Dose stood at 55 mg/kg. In addition, the ED50 in the experiment on Escherichia coli [4] stood at 0.3 mg/kg; in the experiment on Escherichia coli [7] it was 1 mg/kg; with Streptococcus pyogenes [8], 28 mg/kg; in the experiment with Streptococcus pyogenes [9], 8 mg/kg.
`CCN[C@H](C)[C@H]1CCN(c2c(F)cc3c(=O)c(C(=O)O)cn(C4CC4)c3c2OC)C1` (racemic): the MIC was determined as 0.003 µg/mL (≈ 0.00719 µM) with Staphylococcus aureus [1] (setting [10]); 0.013 µg/mL (≈ 0.0311 µM) with Staphylococcus aureus [2]; 0.025 µg/mL (≈ 0.0599 µM) in the experiment on Enterococcus faecalis (setting [11]); 0.1 µg/mL (≈ 0.24 µM) in the experiment on Escherichia coli [5]; 3.1 µg/mL (≈ 7.43 µM) in the experiment with Pseudomonas aeruginosa; 0.006 µg/mL (≈ 0.0144 µM) in the experiment on Streptococcus pyogenes [6] (setting [12]). Further, the MIC in the experiment with Providencia rettgeri worked out at 0.4 µg/mL (≈ 0.958 µM); in the experiment with Klebsiella pneumoniae, 0.2 µg/mL (≈ 0.479 µM); in the experiment on Streptococcus pneumoniae (setting [13]), 0.006 µg/mL (≈ 0.0144 µM); in the experiment on Enterobacter cloacae it was 0.1 µg/mL (≈ 0.24 µM). The Cytotoxicity in [3] came out at 110 µg/mL. This compound gave a Dose in the experiment listed under Mus musculus above 100 mg/kg. Moreover, the ED50 came to 2 mg/kg in the experiment on Escherichia coli [4], 5 mg/kg in the experiment with Escherichia coli [7], 0.5 mg/kg in the experiment with Streptococcus pyogenes [8] and 0.2 mg/kg in the experiment on Streptococcus pyogenes [9].
`CCN[C@@H](C)[C@@H]1CCN(c2nc3c(cc2F)c(=O)c(C(=O)O)cn3C2CC2)C1` (racemic): the MIC is 0.025 µg/mL (≈ 0.0644 µM) against Staphylococcus aureus [1]; 0.1 µg/mL (≈ 0.257 µM) in the experiment with Staphylococcus aureus [2]; 0.05 µg/mL (≈ 0.129 µM) with Enterococcus faecalis; 0.1 µg/mL (≈ 0.257 µM) in the experiment on Escherichia coli [5]; 1.6 µg/mL (≈ 4.12 µM) in the experiment on Pseudomonas aeruginosa; 0.05 µg/mL (≈ 0.129 µM) in the experiment on Streptococcus pyogenes [6]. The MIC is 0.8 µg/mL (≈ 2.06 µM) with Providencia rettgeri, 0.2 µg/mL (≈ 0.515 µM) with Klebsiella pneumoniae, 0.025 µg/mL (≈ 0.0644 µM) in the experiment on Streptococcus pneumoniae and 0.1 µg/mL (≈ 0.257 µM) in the experiment on Enterobacter cloacae. The compound further gave a Cytotoxicity in experiment [3] of 130 µg/mL. This compound yielded a Dose in the experiment filed under Mus musculus below 30 mg/kg. Also, the ED50 came out at 1 mg/kg with Escherichia coli [4] and 2 mg/kg in the experiment with Escherichia coli [7]. The PD50 in the experiment on Streptococcus pyogenes [8] and in the experiment with Streptococcus pyogenes [9] was 2 mg/kg throughout.
`CCn1cc(C(=O)O)c(=O)c2cc(F)c(N3CC[C@H]([C@@H](C)N)C3)c(F)c21` (mixture of isomers): the MIC came out at 0.006 µg/mL with Staphylococcus aureus [1] (setting [10]); 0.025 µg/mL in the experiment on Staphylococcus aureus [2]; 0.013 µg/mL in the experiment with Enterococcus faecalis (setting [11]); 0.05 µg/mL in the experiment on Escherichia coli [5]; 0.8 µg/mL in the experiment on Pseudomonas aeruginosa; 0.003 µg/mL with Streptococcus pyogenes [6] (setting [12]). The MIC in the experiment with Providencia rettgeri was 0.2 µg/mL; in the experiment on Klebsiella pneumoniae it was 0.1 µg/mL; with Streptococcus pneumoniae (setting [13]), 0.003 µg/mL; in the experiment on Enterobacter cloacae, 0.05 µg/mL. This compound yielded a Cytotoxicity in experiment [3] of 9.8 µg/mL. In the experiment filed under Mus musculus, the Dose was below 10 mg/kg. Moreover, the ED50 with Escherichia coli [4] worked out at 1 mg/kg; with Escherichia coli [7], 3 mg/kg; in the experiment with Streptococcus pyogenes [8] it was 1 mg/kg; with Streptococcus pyogenes [9] it was 0.4 mg/kg.

For the origin of these results see ChEMBL document CHEMBL1126988, “Quinolone antibacterials containing the new 7-[3-(1-aminoethyl)-1- pyrrolidinyl] side chain: the effects of the 1-aminoethyl moiety and its stereochemical configurations on potency and in vivo efficacy” (J Med Chem, 1993).
